# Screens (PubChem)
# SKN-1 block = inhibitors of C. elegans SKN-1. C. elegans VP596 Pgst-4::GFP/RFP ratio, acrylamide-induced, 24 h. inhibition, % at 21.8 µM. hit rate 0.49% among 360,000. AID 624304;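 active = interference check ratio from 0.5 to 1.5 plus GFP to RFP signal ratio inhibition reaching or exceeding a fixed threshold, cut at about 30% in these data, passing the limit was not always enough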
# eIF4H inh = inhibitors of RNA binding by human eIF4H | eIF4H fluorescence polarization binding assay | inhibition, % at 35 µM | hit rate 0.94% among 290,000 | AID 2012;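 also: calls also rest on retests at 20 µM and on dose response follow-up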
# MT1-MMP act inh = inhibitors of human MT1-MMP activation; hit rate 0.061% among 360,000; P50281; HT1080 RFP-PRO-GFP cells, GFP/RFP ratio fluorescence, overnight; percent of plate control window, DMSO zero; AID 651647; GFP/RFP ratio change, % at 20 µM;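 active = GFP/RFP ratio change of at least 30% with cell ATP level not reduced by more than half and red fluorescence within 50% of control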
#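 Material – HT1080 RFP-PRO-GFP cells · Control set – DMSO wells and RFP-L50D-GFP cells · Incubation – overnight cell settling, then overnight compound exposure, 37 °C, 5% CO2 · Compound dosing – single-point 20 µM compound, 1% DMSO · Read-out – GFP/RFP fluorescence ratio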
# PABP polyA inh = PABP-poly(A) binding inhibition | P11940 | PABP-poly(A) RNA binding, fluorescence polarization | inhibition, % at 35 µM | hit rate 1% among 290,000 | AID 2014;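 also: calls also rest on retests at 20 µM and on dose response follow-up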
# PABP1 MLLE inh = blocks PAM2 peptide binding to the PABP1 MLLE domain | GST-MLLE / FITC-PAM2 fluorescence polarization | inhibition, % at 20 µM | hit rate 0.36% among 360,000 | AID 588489; in the data active = inhibition above about 35%, passing the limit was not always enough;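 also: plate controls were DMSO wells with GST-MLLE for no effect and wells lacking GST-MLLE protein for full effect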
# Numbers without * were called inactive; u = inconclusive; x = no result given; + = active, no number. Hits are enriched below; roughly 1.7% of the tested compounds scored in any of these assays. Unless noted, no rule for the calls is given here.
SMILES,SKN-1 block,eIF4H inh,MT1-MMP act inh,PABP polyA inh,PABP1 MLLE inh
Brc1ccc(-c2csc(/N=C/N3CCCC3)n2)cc1,13.0,+,-0.2,66.9*,10.6
CN(N=Cc1ccc([N+](=O)[O-])cc1)c1ccccn1,47.7*,x,-2.3,x,-3.2
Cc1nonc1OC(C)CNc1ccc([N+](=O)[O-])cc1 (stereo not given),35.9*,-7.3,7.2,-5.8,7.0
O=S1(=O)CC2SC(=S)N(Cc3ccccc3)C2C1 (stereo not given),11.8,-1.7,3.3,6.9,-4.8
O=C(Nc1cccc2ccccc12)N1CCN(c2ccccc2)CC1,26.9,-0.5,1.9,-8.1,13.5
c1ccc(-c2nc3cc4ccccc4cc3[nH]2)nc1,42.5*,12.5,11.5,-6.5,-10.9
CC(C)(C)NC(=S)NCC1CC1,-4.6,3.0,9.1,2.8,-22.8
COc1ccc(NC(=O)Nc2cccs2)cn1,4.3,34.9,4.1,36.4,17.9
O=C(/C=C/c1ccco1)Nc1cc(Cl)ccc1C(=O)O,0.9,89.2*,-1.3,+,0.2
COc1ccccc1C(=O)N/C(=C/c1ccco1)C(=O)Nc1cccc(C(=O)O)c1,14.3,66.8*,-5.2,49.2*,-21.3
CCCCCn1c(N)c(-c2nc3ccccc3o2)c2c([N+](=O)[O-])nn(C)c(=O)c21,-9.1,74.2*,-2.5,-1.5,1.1
COc1ccc(/C=N/n2c(=O)[nH]c3c([nH]c4ccc(Cl)cc43)c2=O)cc1CN1CCCCC1,4.4,-11.9,1.4,-35.8,1.7
O=C(O)CN1C(=O)c2cccc3c(Br)ccc1c23,5.8,-0.4,-5.9,-0.9,4.1
CCOc1cc(CNCCSc2nnnn2C)cc(Br)c1OCc1ccc(F)cc1,68.4*,-6.6,-1.8,1.1,4.6
CCOc1ccccc1N1CCN(C(=O)CCNS(=O)(=O)c2ccccc2F)CC1,-3.3,x,3.1,x,-2.2
Cc1onc(-c2ccccc2)c1C(=O)N/N=C/c1c(F)cccc1Cl,-18.8,-6.4,1.2,-7.1,-14.1
CC1(OC(=O)C2CCCC2)C(=O)C=C2C=C(c3ccsc3)N(CCc3ccccn3)C=C2C1=O (stereo not given),7.7,96.8,4.2,45.2*,17.9
CC(C)Cc1nnc(NC(=O)C2CCN(C(=O)c3ccc(F)cc3)CC2)s1,2.6,x,0.2,x,9.9
CNc1cccc2c1C(=O)c1ccccc1C2=O,45.1*,78.3*,25.3,+,41.1*
COC(=O)c1ccc2c(c1)C(C)(C)C(/C=C/c1ccccc1O)=[N+]2C,87.0,u,92.9,u,-173.8
Cc1cc(NS(=O)(=O)c2cn(C)nc2C)no1,9.3,-2.9,-3.3,5.7,8.7
NS(=O)(=O)c1ccc(N/N=C/c2ccc(O)c(O)c2O)c([N+](=O)[O-])c1,3.8,95.8*,5.8,49.1,42.4*
CN(Cc1nc2ccccc2n1C)C(=O)c1ccco1,10.0,-9.9,4.0,6.0,4.0
Cc1ccc(N2CCN(S(=O)(=O)c3c(C)nc4scc(C)n4c3=O)CC2)c(C)c1,4.6,x,1.9,x,-1.3
O=C1c2ccccc2C(=O)c2c(NCc3cccnc3)cccc21,42.8*,10.7,28.2,11.4,-24.2
SMILES,SKN-1 block,eIF4H inh,MT1-MMP act inh,PABP polyA inh,PABP1 MLLE inh
O=C(Nc1ccc(F)cc1)c1ccccc1F,21.7,-6.2,-3.8,0.1,13.5
Nc1nc(-c2ccc(Br)cc2)cs1,22.7,-9.0,6.8,15.1,5.0
COC(=O)c1sc(NC(=O)/C=C/c2ccc(C)o2)nc1C,10.0,95.3*,-4.8,-12.3,4.6
O=C(NC(=S)Nc1ncccn1)c1ccccc1Cl,-10.1,2.1,0.0,-7.5,41.2*
CS(=O)(=O)N(CC(=O)Nc1ccc2c(c1)OCO2)c1ccc2c(c1)OCO2,21.6,-2.6,3.2,9.7,-4.9
COc1ccc(C(=O)NC(=S)Nc2nc(C)c(C(=O)N(C)C)s2)cc1,-4.3,6.4,-1.2,15.5,44.5*
O=C(/C=C\c1ccco1)Nc1cc([N+](=O)[O-])ccc1F,13.3,39.8,23.9,-14.6,-0.2
CC(=NNC(=O)CCC(=O)Nc1ccccc1Cl)c1ccco1,9.4,x,-2.6,x,5.0
O=C(O)CCc1ccc(-c2cccs2)o1,-10.8,69.5*,0.7,35.9*,30.9
O=C1c2cc(Br)ccc2OC2C=CC=CC12 (stereo not given),42.0*,x,2.7,x,2.1
CC(=O)Nc1ccc(SCC(=O)c2cc(C)n(-c3ccccc3F)c2C)cc1,16.2,1.9,-4.7,-9.8,40.3*
